Results reported in ChEMBL document CHEMBL2417486, “Exploring natural product chemistry and biology with multicomponent reactions. 5. Discovery of a novel tubulin-targeting scaffold derived from the rigidin family of marine alkaloids” (J Med Chem, 2013).
Values after ≈ are worked out from the molar mass of the structure shown.

What was measured:
[1] = system: MCF7; assay: Growth inhibition of human MCF7 cells after 48 hrs by MTT assay; type: functional; details: MCF7, 48 h
Method in brief: (§1)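 Cells seeded at 4 × 10^3 per well, grown 24 h, then treated 48 h at 0.004–100 µM from 100 or 25 mM DMSO stocks. Controls were 0.1% DMSO and phenyl arsine oxide. MTT (5 mg/mL) added for 2 h, formazan dissolved in DMSO, A490 read. […] HeLa/MCF-7 in DMEM, MES-SA lines in RPMI-1640, all with 10% FBS.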

[2] = system: HeLa; assay: Growth inhibition of human HeLa cells after 48 hrs by MTT assay; type: functional; method in brief: as §1
[3] = molecular target: T1, Tubulin beta (Homo sapiens) (UniProt P68371+Q9H4B7+Q13509+P04350+Q3ZCM7+P07437+Q13885+Q9BVA1+Q9BUF5+A6NNZ2); assay: Inhibition of [3H] radiolabelled colchicine binding to tubulin beta (unknown origin) at 5 uM by DEAE-cellulose filter method; type: protein assay
[4] = molecular target: T1, Tubulin beta (Homo sapiens); assay: Inhibition of [3H] radiolabelled colchicine binding to tubulin beta (unknown origin) at 1 uM by DEAE-cellulose filter method; type: protein assay
[5] = Aqueous solubility of the compound by spectrophotometric analysis; type: physicochemical
Method in brief: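 Compound dispersed in ultrapure water at >0.5 mg/mL; supernatant centrifuged repeatedly until no pellet remained, then diluted 1:2 (solution:DMSO). Concentration read from absorbance at peak 335–336 nm against a calibration line made in 1:2 water/DMSO, and corrected for the DMSO dilution.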

GI50 [1] [µM] | GI50 [2] [µM] | solubility [5] [µM] | SMILES | inhibition [3] [%] | inhibition [4] [%]
> 100 | > 100 |  | COc1cc(-c2c(C(=O)c3ccc(Br)cc3)[nH]c3[nH]c(=O)[nH]c(=O)c23)cc(OC)c1OC |  | 
> 100 | > 100 |  | O=C(c1ccc(O)cc1)c1[nH]c2[nH]c(=O)[nH]c(=O)c2c1-c1ccc(O)cc1 |  | 
40 | 8.2 |  | COc1cc(-c2c(C(=O)c3ccccc3)[nH]c3[nH]cnc(=O)c23)cc(I)c1OC |  | 
3 | 5 |  | COc1cc(-c2c(C(=O)c3ccc(O)cc3)[nH]c3[nH]cnc(=O)c23)ccc1O |  | 
0.11 | 0.3 |  | COc1ccc(C(=O)c2[nH]c3[nH]cnc(=O)c3c2-c2cc(Br)cc(Br)c2)cc1 |  | 
> 100 | > 100 |  | COc1ccc(C(=O)c2[nH]c3[nH]c(=O)[nH]c(=O)c3c2-c2ccc(OC)cc2)cc1 |  | 
> 100 | > 100 |  | COc1cc(-c2c(C(=O)c3ccc(O)cc3)[nH]c3[nH]c(=O)[nH]c(=O)c23)ccc1O |  | 
> 100 | > 100 |  | COc1cc(C(=O)c2[nH]c3[nH]c(=O)[nH]c(=O)c3c2-c2ccc(O)cc2)ccc1O |  | 
47 | 71 |  | O=C(c1ccccc1)c1[nH]c2[nH]c(=O)[nH]c(=O)c2c1-c1cc(Br)cc(Br)c1 |  | 
> 100 | > 100 |  | COc1cc(C(=O)c2[nH]c3[nH]c(=O)[nH]c(=O)c3c2-c2cc(OC)c(OC)c(OC)c2)ccc1OCc1ccccc1 |  | 
10 | 7.1 |  | COc1cc(-c2c(C(=O)c3ccccc3)[nH]c3[nH]cnc(=O)c23)cc(Br)c1OC |  | 
> 100 | > 100 |  | COc1cc(-c2c(C(=O)c3ccc(F)cc3)[nH]c3[nH]c(=O)[nH]c(=O)c23)cc(OC)c1OC |  | 
0.26 | 0.3 |  | O=C(c1ccc(O)cc1)c1[nH]c2[nH]cnc(=O)c2c1-c1cc(Br)cc(Br)c1 |  | 
> 100 | > 100 |  | COc1cc(C(=O)c2[nH]c3[nH]c(=O)[nH]c(=O)c3c2-c2ccc(O)c(OC)c2)ccc1O |  | 
14 | 80 |  | COc1ccc(-c2c(C(=O)c3ccccc3)[nH]c3[nH]c(=O)[nH]c(=O)c23)cc1 |  | 
33 | 48 |  | COc1cc(-c2c(C(=O)c3ccccc3)[nH]c3[nH]cnc(=O)c23)cc(OC)c1OC |  | 

Further lines, the molecule ahead of its results:

SMILES | GI50 [1] [µM] | GI50 [2] [µM] | solubility [5] [µM] | inhibition [3] [%] | inhibition [4] [%]
O=C(c1ccccc1)c1[nH]c2[nH]cnc(=O)c2c1-c1cccnc1 | 1.26 | 0.88 |  |  | 
O=C(c1ccccc1)c1[nH]c2[nH]cnc(=O)c2c1-c1cc(Br)cs1 | 56 | 43 |  |  | 
O=C(c1ccccc1)c1[nH]c2ncnc(-c3ccccc3)c2c1-c1cccnc1 | 51 | 45 |  |  | 
O=C(c1ccccc1)c1[nH]c2[nH]cnc(=O)c2c1-c1cccc(Br)n1 | 0.135 | 0.15 |  |  | 
Nc1ncnc2[nH]c(C(=O)c3ccccc3)c(-c3ccccc3)c12 | 3.9 | 4.4 |  |  | 
COc1ccc(C(=O)c2[nH]c3[nH]cnc(=O)c3c2-c2cc(OC)c(OC)c(OC)c2)cc1 | 7 | > 100 |  |  | 
N#Cc1cccc(-c2c(C(=O)c3ccccc3)[nH]c3[nH]cnc(=O)c23)c1 | 0.25 | 0.19 |  |  | 
O=C(c1ccccc1)c1[nH]c2[nH]cnc(=O)c2c1-c1cccc(Br)c1 | 0.06 | 0.13 |  |  | 
N#Cc1cccc(-c2c(C(=O)c3ccc(OCc4ccccc4)cc3)[nH]c3ncnc(N)c23)c1 | > 100 | > 100 |  |  | 
O=C(c1ccc(F)cc1)c1[nH]c2[nH]cnc(=O)c2c1-c1cc(Br)cc(Br)c1 | 0.8 | 6.3 |  |  | 
O=C(c1ccc(Br)cc1)c1[nH]c2[nH]cnc(=O)c2c1-c1cc(Br)cc(Br)c1 | 0.6 | 2.2 |  |  | 
COc1ccc(/C=C\c2cc(OC)c(OC)c(OC)c2)cc1O |  |  |  | 99 | 89
O=C(c1ccc(OCc2ccccc2)cc1)c1[nH]c2[nH]cnc(=O)c2c1-c1ccccc1 | 0.053 | 0.045 |  |  | 
O=C(c1ccccc1)c1[nH]c2[nH]cnc(=O)c2c1-c1cccc(I)c1 | 0.15 | 0.2 |  |  | 
Nc1ncnc2[nH]c(C(=O)c3ccccc3)c(-c3cccs3)c12 | 15 | 28 |  |  | 
O=C(c1ccccc1)c1[nH]c2[nH]cnc(=O)c2c1-c1cccc(O)c1 | 1.09 | 0.86 |  |  | 
Nc1ncnc2[nH]c(C(=O)c3ccccc3)c(-c3cncc(Br)c3)c12 | > 100 | > 100 |  |  | 
O=C(c1ccccc1)c1[nH]c2[nH]c(=S)[nH]c(=S)c2c1-c1cc(Br)cc(Br)c1 | > 100 | > 100 |  |  | 
COc1ccc(C(=O)c2[nH]c3ncnc(-c4ccc(OC)cc4)c3c2-c2ccc(OC)cc2)cc1 | 8 | 20 |  |  | 
O=C(c1ccccc1)c1[nH]c2ncnc(-c3ccccc3)c2c1-c1cc(Br)cc(Br)c1 | 10 | 18 |  |  | 
Nc1ncnc2[nH]c(C(=O)c3ccccc3)c(-c3cc(Br)cc(Br)c3)c12 | > 100 | > 100 |  |  | 
O=C(c1ccccc1)c1[nH]c2[nH]cnc(=O)c2c1-c1c(Cl)cccc1Cl | 2.2 | 4.9 |  |  | 
O=C(c1ccccc1)c1[nH]c2[nH]cnc(=O)c2c1-c1cccc(Cl)c1 | 0.06 | 0.1 |  |  | 
O=C(c1ccccc1)c1[nH]c2[nH]cnc(=O)c2c1-c1cccc(F)c1 | 0.07 | 0.065 | 65 (≈ 21.7 µg/mL) |  | 
O=C(c1ccc(OCc2ccccc2)cc1)c1[nH]c2[nH]cnc(=O)c2c1-c1cc(Br)cc(Br)c1 | 0.31 | 0.4 |  |  | 
Cc1ccc(-c2ncnc3[nH]c(C(=O)c4ccccc4)c(-c4cc(Br)cc(Br)c4)c23)cc1 | 7 | 9 |  |  | 
O=C(c1ccc(O)cc1)c1[nH]c2[nH]cnc(=O)c2c1-c1ccccc1 | 0.3 | 0.4 |  |  | 
COc1ccc(-c2c(C(=O)c3ccccc3)[nH]c3ncnc(-c4ccccc4)c23)cc1 | 75 | 70 |  |  | 
O=C(c1ccc(O)cc1)c1[nH]c2[nH]cnc(=O)c2c1-c1ccc(O)cc1 | 2.8 | 4 |  |  | 
Nc1ncnc2[nH]c(C(=O)c3ccccc3)c(-c3c(Cl)cccc3Cl)c12 | > 100 | > 100 |  |  | 
